# Measured values from different studies.
# Protocols differ between the studies behind these lines.
# MALT1: Mucosa-associated lymphoid tissue lymphoma translocation protein 1 (MALT1, Homo sapiens, UniProt Q9UDY8)
# PDE5A: cGMP-specific 3',5'-cyclic phosphodiesterase (PDE5A, Homo sapiens, UniProt O76074)
# SIGMAR1: Sigma non-opioid intracellular receptor 1 (SIGMAR1, Homo sapiens, UniProt Q99720)
Structure (SMILES),target,assay,conditions,inhibition [%]
CCOC(=O)c1ccc(OC(=O)CCCCCNC(=N)N)cc1,MALT1,"enzyme activity, inhibitor",10 µM,46
Cc1ncc(C)n2nc(/C=C/c3nc(N4CCCC4)cc(N4CCOCC4)n3)nc12,PDE5A,"enzyme activity, inhibitor",10 µM,38
CC(C)N1CCC[C@H]1CNC(=O)c1cn(C2CCCC2)c(=O)c2c1c1ccccc1n2C,SIGMAR1,"ligand displacement, radioligand",10 µM,47
COCc1c(-c2cc3cc(C)cc(OC)c3s2)c2c(N)ncnn2c1CN1CCNC(=O)C1,PDE5A,"enzyme activity, inhibitor",10 µM,8
Cn1cc(-c2cc(F)cc(N3CCn4c(cc5c4CCCC5)C3=O)c2CO)cc(Nc2ccc(N3CCN(C4COC4)CC3)cn2)c1=O,"Sphingosine kinase 1 (SPHK1, Homo sapiens, UniProt Q9NYA1)","enzyme activity, inhibitor",0.1 µM,4
COc1cc(Nc2ncc(F)c(Nc3ccc4c(n3)NC(=O)C(C)(C)O4)n2)cc(OC)c1OC,"Serine/threonine-protein kinase VRK2 (VRK2, Homo sapiens, UniProt Q86Y07)",binding,10 µM,0
CN(CCN1CCC(OC(=O)Nc2ccccc2-c2ccccc2)CC1)C(=O)c1ccc(CN2CCC(C(N)=O)CC2)cc1,PDE5A,"enzyme activity, inhibitor",1 µM,0
C[C@H](C(=O)N[C@H]1COc2ccccc2[C@@H]1S(C)(=O)=O)c1ccc(F)cc1,PDE5A,"enzyme activity, inhibitor",10 µM,-5
CCN(CC)CCCC[C@H](NC(=O)[C@H](CC(C)C)NC(=O)[C@H](C)NC(=O)[C@H](Cc1ccccc1)NC(=O)c1ccc(C(C)(C)C)cc1)C(=O)N[C@@H](CO)C(=O)OC,"Cannabinoid receptor 1 (CNR1, Homo sapiens, UniProt P21554)","ligand displacement, radioligand",10 µM,-13
C#Cc1n[nH]c2c(-c3cn(C(C)c4ccccn4)c(=O)[nH]c3=O)cc(F)cc12 (stereo not drawn),"Aurora kinase B (AURKB, Homo sapiens, UniProt Q96GD4)","enzyme activity, inhibitor",1 µM,6.7
O[C@H]1[C@H](n2cnc3c(NC(C4CCCCC4)C4CCCCC4)nc(Cl)nc32)[C@H]2C[C@@]2(CCl)[C@H]1O,"5-hydroxytryptamine receptor 2A (HTR2A, Homo sapiens, UniProt P28223)","ligand displacement, radioligand",10 µM,21
COc1ccc(S(=O)(=O)N2CCCCC2)cc1C,"Endothelin-1 receptor (EDNRA, Homo sapiens, UniProt P25101)","ligand displacement, radioligand",10 µM,< 30
CC(C)[C@H](NC(=O)OCc1ccccc1)C(=O)N[C@@H](CCCN=C(N)N)C(=O)N1CCC[C@H]1C(=O)N[C@@H](CCCN=C(N)N)C(=O)CF,MALT1,"enzyme activity, inhibitor",0.1 µM,97
CC(C)=CCCC1(C)C=Cc2c(O)c3c(c(CC=C(C)C)c2O1)OC12C(=CC4CC1C(C)(C)OC2(C/C=C(/C)C(=O)O)C4O)C3=O (stereo not drawn),"Histone-lysine N-methyltransferase EHMT1 (EHMT1, Homo sapiens, UniProt Q9H9B1)",cell-free assay,10 µM,-4
[H]/N=C(/N)c1ccc(NCc2nc3cc(C(=O)N(CCC(=O)O)c4ccccn4)ccc3n2C)cc1,"Vitamin K-dependent protein C (PROC, Homo sapiens, UniProt P04070)","enzyme activity, inhibitor",2 µM,43
Cn1cc(-c2cccc(N3CCc4c(sc5c4CC(C)(C)C5)C3=O)c2CO)cc(Nc2ccncn2)c1=O,"Phosphatidylinositol 4-phosphate 3-kinase C2 domain-containing subunit beta (PIK3C2B, Homo sapiens, UniProt O00750)","enzyme activity, inhibitor",1 µM,-3
CN(C)C(=O)COC(=O)Cc1ccc(OC(=O)c2ccc(NC(=N)N)cc2)cc1,"Caspase-6 (CASP6, Homo sapiens, UniProt P55212)","enzyme activity, inhibitor",10 µM,3
C[C@H]1N=C(c2ccccc2F)c2cc(Br)ccc2-n2cnc(C(=O)O)c21,"Kappa-type opioid receptor (OPRK1, Homo sapiens, UniProt P41145)","ligand displacement, radioligand",10 µM,52.3
CC(C)Cn1cnc2c(N)nc3ccccc3c21,SIGMAR1,"ligand displacement, radioligand",10 µM,15
N=C(N)c1ccc2cc(OC(=O)c3ccc(N=C(N)N)cc3)ccc2c1,MALT1,"enzyme activity, inhibitor",10 µM,49
O=C(Nc1cccnn1)N1CCN([C@@H]2CCOc3cc(C(F)(F)F)ccc32)CC1,PDE5A,"enzyme activity, inhibitor",20 µM,5
